Kir21 inh = blocks the mouse Kir2.1 inward-rectifier potassium channel; AID 1672; HEK293-Kir2.1, FluxOR thallium flux fluorescence; active compounds read low; P35561; B-score at 10 µM; 0.85% of 310,000 active;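 active means fluorescence ratio B-score at or below minus 3 SD of library scores, with starting-brightness B-score within 2 SD, cut at about -4.2 in these data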;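 further: channel flux triggered by added potassium and thallium sulfate stimulus; B-score of peak minus minimum fluorescence over baseline after thallium stimulus; more negative B-score means stronger Kir2.1 block with less thallium influx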
Target sequence (P35561 whole entry, looked up): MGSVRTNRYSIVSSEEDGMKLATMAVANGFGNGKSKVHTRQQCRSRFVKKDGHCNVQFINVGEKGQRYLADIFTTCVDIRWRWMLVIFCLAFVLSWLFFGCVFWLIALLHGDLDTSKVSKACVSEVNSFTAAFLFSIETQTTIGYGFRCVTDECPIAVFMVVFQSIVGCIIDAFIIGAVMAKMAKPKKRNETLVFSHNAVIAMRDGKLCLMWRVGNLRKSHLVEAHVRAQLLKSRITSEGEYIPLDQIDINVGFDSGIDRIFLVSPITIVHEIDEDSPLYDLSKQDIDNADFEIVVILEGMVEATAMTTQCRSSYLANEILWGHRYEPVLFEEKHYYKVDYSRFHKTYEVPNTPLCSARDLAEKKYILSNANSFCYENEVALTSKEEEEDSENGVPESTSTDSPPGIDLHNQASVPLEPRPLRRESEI
hERG rescue = shields human hERG channel from block by proarrhythmic agents | Q12809 | CHO-hERG, FluxOR thallium flux, dofetilide IC70 present | activation (rescue from dofetilide block), less the hit threshold, % at 10 µM | 0.51% of 310,000 active | AID 1511;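 active means activation above the mean of controls blocked by dofetilide plus 5 SD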;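 further: thallium influx through hERG after potassium depolarization seen as dye fluorescence rise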
KCNK9 block = blocks the human KCNK9 two-pore domain potassium channel; Q9NPC2; HEK293 KCNK9, FluxOR thallium flux fluorescence; active compounds read low; B-score at 10 µM; 1.2% of 310,000 active;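 active means ratio B-score over 3 SD below the library mean, with starting fluorescence within 5 SD of its mean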;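 further: negative B-score means less thallium flux so channel inhibition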
KCNK3 inh = human KCNK3 channel inhibition, primary screen. CHO-KCNK3 thallium flux, FluxOR fluorescence; active compounds read low. 0.84% of 340,000 active. B-score at 10 µM. O14649;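 active means B-score under library mean minus 4 SD, starting fluorescence ratio at most library mean plus 5 SD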;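 further: more negative B-score means stronger inhibition of thallium flux through KCNK3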
KCNQ1 act = potentiates or activates the human KCNQ1 potassium channel; CHO-K1 KCNQ1, thallium flux FluxOR fluorescence; active compounds read high; B-score at 10 µM; 0.35% of 310,000 active;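 active means fluorescence ratio B-score, a plate-corrected score, at least three library SD, with initial intensity B-score within 5 SD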
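Assay system: CHO-K1 cells stably expressing KCNQ1; Medium: assay buffer with matched DMSO; Also added: K+/Tl+ depolarizing stimulus; Dosing: single dose; Timing: dye 90 min, compound 20 min, room temperature; Measured by: kinetic FluxOR thallium fluorescence, 10-s 1-Hz baseline, 110-s post-stimulus read; Read-out: peak-minus-minimum fluorescence over initial fluorescence, negative-control normalized, B-scored.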
KCNQ1 inh = blocks the human KCNQ1 potassium channel | P51787 | CHO-K1 KCNQ1, FluxOR thallium flux fluorescence; active compounds read high | B-score at 10 µM | 1.3% of 310,000 active | AID 2642;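 active means compounds whose thallium flux B-score, printed positive for inhibition, exceeds three library SD while starting fluorescence stays within three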;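 further: channel opened by potassium depolarization with thallium stimulus after 20 min compound exposure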
An asterisk follows results filed as active; i = inactive; nt = no result given. Only some compounds are listed: those with a hit (about 3.8% of all), similar ones and a draw of the others.

SMILES	Kir21 inh	hERG rescue	KCNK9 block	KCNK3 inh	KCNQ1 act	KCNQ1 inh
NNC(=O)CNc1ccccc1Cl	0.39	5.6*	i	i	i	i
Cc1ccc(C)c(SCc2noc(C(=O)NC(C)C)c2C(=O)O)c1	-0.77	0	i	i	9*	i
CC1CN(S(=O)(=O)c2ccc(-c3nc4ccccc4s3)cc2)CC(C)O1 (stereo not drawn)	-0.25	4.6*	i	i	i	i
CCCCC(=O)OCc1c(-c2ccccc2)ncc2ccccc12	nt	nt	nt	i	nt	nt
OC(c1ccc(F)cc1)(C1CCCCC1)C(CN1CCOCC1)c1ccccc1 (stereo not drawn)	-0.78	-7	i	i	i	8*
Cc1ccc(Cl)cc1N1CCN(C(=O)c2noc(C(C)C)c2[N+](=O)[O-])CC1	0.07	-8	i	i	i	i
O=C(Cc1ccccc1)Nc1ccccc1N1CCN(c2ccccc2)CC1	-0.12	-10	i	-8.7*	i	i
NNC(=O)c1cc2nc(-c3cccs3)cc(C(F)(F)F)n2n1	1.2	-6	i	i	i	i
N=c1oc2ccc([N+](=O)[O-])cc2cc1C(=O)NCc1ccccc1	0.94	-4	i	i	i	i
CCCCNC(=S)N(Cc1c(C)noc1C)c1ccccc1	-5.4*	-6	i	i	i	i
CSc1ccc(CN2CCC(Oc3ccc(C(=O)N4CCCC4)cc3)CC2)cc1	-4.4*	-8	i	i	i	i
Cc1cccc(S(=O)(=O)Nc2ccc(C)c3c2OC(C)(C)C3)c1	-5.9*	-9	i	i	i	i
COc1ccc(N2CCCC2)c(NC(=O)COc2ccccc2Cl)c1	-0.2	-8	i	i	i	i
COc1ccc(CNC(=O)CN(C(=O)CCC(=O)Nc2nccs2)c2cccc(C)c2)cc1	1.1	-3	i	i	i	i
CCOc1cc(/C=N/NC(=O)CN2CCCCC2)ccc1OCc1ccc(Cl)cc1	-0.18	-7	i	i	i	i
C=CCSC(=C(C#N)C#N)c1cc2c([nH]1)CCCC2	-0.29	-14	i	i	i	8*
Cc1ccc(S(=O)(=O)N2CCOCC2)cc1NC(=O)COC(=O)Cc1ccc(Cl)cc1	nt	nt	nt	i	nt	nt
CCN(CC(=O)NCCCN1CCOCC1)S(=O)(=O)c1ccc(F)cc1	0.54	-4	i	i	i	i
Cn1ncc2c(N3CCN(c4ccccc4F)CC3)ncnc21	-0.1	-4	i	i	i	i
O=C(COc1cccc(C(F)(F)F)c1)Nc1ccccc1N1CCCCC1	-0.43	-15	-7.8*	i	i	i
CCOC(=O)c1c(-c2ccccc2)oc2ccc(O)c(CN(C)C)c12	-6.4*	-6	i	i	i	i
COc1ccc(-n2c(-c3ccc(Br)cc3)c[n+]3c2SC(C)C3)cc1 (stereo not drawn)	0.32	-33	i	i	i	i
O=C(Nc1n[nH]c(C(F)(F)F)n1)C1CC1	-0.67	4.7*	i	i	i	i
O=P(c1ccccc1)(c1ccccc1)N(c1ccccc1)c1ccccc1	0	-4	i	i	i	7*
c1ccc2c(c1)CCN(c1nc(CN3CCOCC3)nc3sc4c(c13)CCCC4)C2	-1	-13	i	i	i	6*
SMILES	Kir21 inh	hERG rescue	KCNK9 block	KCNK3 inh	KCNQ1 act	KCNQ1 inh
Cc1ccccc1NC1=C/C(=N\S(=O)(=O)c2ccc(C(=O)O)cc2)c2ccccc2C1=O	2.1	6.1*	i	i	i	i
CCOC(=O)C1=C(COC(=O)C2(C)CC2(Cl)Cl)NC(=O)NC1c1ccccc1 (stereo not drawn)	-1.1	-4	i	i	i	i
CC1CCCN(C2(O)C(=O)Nc3ccc([N+](=O)[O-])cc32)C1 (stereo not drawn)	1.4	0	i	i	i	i
CCn1c(NCc2ccccc2NS(=O)(=O)c2ccc(C)cc2)nc2ccccc21	0.02	-7	i	i	i	i
CN1CCc2c(sc(NC(=O)c3cc(Cl)sc3Cl)c2C(N)=O)C1	-0.68	-16	i	nt	i	i
Cc1ccc(C(=O)NC(C)c2ccc(F)cc2)cc1 (stereo not drawn)	-3.5	-4	i	i	i	i
COc1ccc(C2Nc3ccccc3C(=O)N2Cc2ccco2)cc1CN1C(=O)c2ccccc2C1=O (stereo not drawn)	1.8	-10	i	i	i	i
N#C/C(=N\Nc1ccc(Cl)cc1)C(N)=S	-0.44	-12	i	i	i	6*
ClC(CCN1CCN(Cc2ccccc2)CC1)c1ccccc1 (stereo not drawn)	0.49	-6	i	i	i	i
CN1C(=O)c2cccc3c(N(C)C)ccc(c23)C1=O	-2.7	-16	i	i	i	6*
Cc1cccc(/N=C/c2sc3ccccc3c2O)n1	0.49	6.7*	i	i	8*	i
O=C(Nc1ccccc1)C1=C[C@@H](C2CCCCC2)C[C@@H](OCc2ccc(CO)cc2)O1	-0.02	-6	-7.1*	i	i	i
Cc1[nH]n(-c2ccc(F)cc2)c(=O)c1/C=N/c1sc2c(c1C#N)CCCC2	-0.01	20*	i	i	34*	i
Cc1c(NC(=O)C(C)OC(=O)COc2cccc3c2OC(C)(C)C3)c(=O)n(-c2ccccc2)n1C (stereo not drawn)	0.01	-7	i	i	i	i
COc1ccccc1-n1cnnc1SCc1csc(-c2ccccc2)n1	nt	nt	nt	i	nt	nt
O=C(O)C1=NN(c2cc(Cl)c(S(=O)(=O)O)cc2Cl)C(=O)C1	nt	nt	nt	i	nt	nt
CCC(CC)C(=O)OCC(=O)Nc1cccc(S(=O)(=O)N(C)c2ccccc2)c1	-0.42	-10	-7.2*	i	i	i
COc1cccc(-n2nc(C(=O)O)c3ccccc3c2=O)c1	-0.5	6.5*	i	i	i	i
Cc1ccc(S(=O)(=O)NCCNc2ccccc2[N+](=O)[O-])cc1	-4.3*	-6	i	i	i	i
CCOc1cc2c(cc1/C=C/c1noc(C)c1[N+](=O)[O-])OC(C)C2 (stereo not drawn)	-5.1	-9	i	i	i	7*
CC[C@H](C)/C=C(C)/C=C/C(=O)Cc1cc(O)c(C)c(O)c1C=O	-1.3	-14	i	-10*	i	11*
CC(C)c1cccc(C(C)C)c1NC(=O)CN1C(=O)NC2(CCCCCCC2)C1=O	nt	nt	nt	i	nt	nt

Bioassay records deposited in PubChem BioAssay by Johns Hopkins Ion Channel Center.
